Screening results: PubChem BioAssay, several laboratories
Shown are actives, neighbours in structure and some others; about 6.5% of the full set was active somewhere.
PostGolgi yeast: growth inhibition of a yeast mutant, post-Golgi transport screen | post-Golgi transport phenotypic cell assay | 98,000 compounds, 0.9% hits | inhibition, % at 10 µM;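 note: yeast cells grown in 1536-well plates; yeast grown about 18 h at 30C before absorbance read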
Ecoli WT expand: growth inhibitors of E. coli BW25113 wild type. 98,000 compounds, 0.15% hits. OD600 absorbance. growth inhibition, % at 100 µM;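 active = growth inhibition above about 50% at one test dose, limit read from the data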;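 note: growth measured after 20 h incubation at 37 °C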
Pyk2 oligo antag: Pyk2 (human) oligomerization antagonism | Q293 cells, Pyk2 FERM NanoBiT luminescence; active compounds read low | AID 1347419 | 99,000 compounds, 0.83% hits | z-score (the deposit names both 25 µM and 10 µM) | Q14289;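 active = Z-score of -3 or lower, scaled per plate to the spread of control and sample wells; inactive = z-score above -3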;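 note: negative z-score means lost luminescence so less FERM oligomerization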
Target sequence (Q14289 whole entry, looked up): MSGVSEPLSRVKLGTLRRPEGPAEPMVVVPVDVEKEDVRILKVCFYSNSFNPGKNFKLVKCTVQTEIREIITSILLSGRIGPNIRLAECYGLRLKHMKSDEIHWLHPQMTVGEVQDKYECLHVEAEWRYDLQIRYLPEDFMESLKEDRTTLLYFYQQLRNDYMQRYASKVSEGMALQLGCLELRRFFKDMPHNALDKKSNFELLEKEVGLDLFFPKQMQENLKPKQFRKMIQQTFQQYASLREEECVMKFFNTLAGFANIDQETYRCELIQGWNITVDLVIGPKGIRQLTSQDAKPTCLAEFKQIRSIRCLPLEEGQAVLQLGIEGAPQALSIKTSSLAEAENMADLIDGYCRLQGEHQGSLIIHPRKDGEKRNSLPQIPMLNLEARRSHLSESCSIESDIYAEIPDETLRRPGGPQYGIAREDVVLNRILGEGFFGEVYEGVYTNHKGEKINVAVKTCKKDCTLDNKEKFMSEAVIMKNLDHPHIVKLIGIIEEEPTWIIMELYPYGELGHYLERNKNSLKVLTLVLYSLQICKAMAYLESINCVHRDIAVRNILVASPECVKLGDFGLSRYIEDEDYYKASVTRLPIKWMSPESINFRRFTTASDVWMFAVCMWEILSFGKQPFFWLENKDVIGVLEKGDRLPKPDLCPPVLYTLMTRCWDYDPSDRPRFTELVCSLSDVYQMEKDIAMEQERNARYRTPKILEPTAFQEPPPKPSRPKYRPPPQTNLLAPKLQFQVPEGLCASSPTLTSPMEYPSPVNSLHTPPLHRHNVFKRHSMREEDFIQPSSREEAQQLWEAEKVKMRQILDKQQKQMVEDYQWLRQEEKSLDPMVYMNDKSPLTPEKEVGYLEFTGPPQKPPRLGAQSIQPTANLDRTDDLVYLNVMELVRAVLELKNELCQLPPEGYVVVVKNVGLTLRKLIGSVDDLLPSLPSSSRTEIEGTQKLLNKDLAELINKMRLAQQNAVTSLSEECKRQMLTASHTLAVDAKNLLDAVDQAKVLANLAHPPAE
PostGolgi ctrl: growth of the yeast control strain, post-Golgi counter-screen; efflux-deficient yeast background strain, growth absorbance A615, 16 h; inhibition, % at 10 µM; 98,000 compounds, 5% hits
Calb biofilm kill: kills Candida albicans biofilms | C. albicans biofilm + clotrimazole, Alamar Blue | inhibition, % at 6 µM | 85,000 compounds, 0.14% hits;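 active = inhibition above 20%; inactive = inhibition below 20%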;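 note: preformed 24 hr biofilms exposed to compound for 48 hr; 0% = biofilm without compound and 100% = blank killed by clotrimazole plus chlorhexidine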
tolC growth inh: blocks growth of E. coli BW25113 tolC mutant; OD615; growth inhibition, % at 10 µM (by protocol); 65,000 compounds, 2.2% hits;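 active = growth inhibition at or above a cutoff equal to the mean over every tested compound plus 3 SD, cut at about 60% in these data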;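 note: growth measured after 20 h incubation at 37 °C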
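Doses: one dose of 10 µM final / Material: E. coli BW25113 ΔtolC::kan, tolC deletion mutant strain / Buffer or medium: LB with kanamycin 50 µg/mL / Evaluation: percent growth inhibition / Detection: optical density read at 615 nm / Incubation: 37 °C, 20 h exposure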
* marks the source's active call; other numbers are inactive results; x = no result shown. Cut-off read from the data, not from the text of the source, unless noted: active = inhibition above about 30%; inactive = the rest.

SMILES | PostGolgi yeast | Ecoli WT expand | Pyk2 oligo antag | PostGolgi ctrl | Calb biofilm kill | tolC growth inh
CCCCCCSc1nnc(-c2cnn(-c3ccccc3)c2-n2cccc2)n1C | -10 | -8 | -1.6 | 61* | 2 | x
Cc1occc1C(=O)Nc1ccc2ccccc2c1 | -3 | 15 | -0.74 | 52* | 4 | 12
CNC(=O)CSc1nnnn1-c1cc(C)ccc1C | x | x | -0.5 | x | 5 | x
CC(C)n1c(SCC(=O)N2c3ccccc3CCc3ccccc32)nc2c1c(=O)n(C)c(=O)n2C | x | x | x | x | 8 | x
CCOc1cc(/C=N/NC(N)=S)cc(Br)c1OCc1ccccc1C | 3 | -6 | -0.83 | 67* | x | x
Cc1ccc(S(=O)(=O)N(CC(=O)Nc2cccc([N+](=O)[O-])c2)C2CCCCC2)cc1 | -8 | -5 | -1.4 | 35* | x | x
CC(C)CN1C(=O)c2ccc(NC(=O)c3ccccc3F)cc2C1=O | -9 | -5 | -0.92 | 33* | 3 | x
CCOC(=O)Cc1c(C)nc2c(C#N)c[nH]n2c1=O | 4 | -3 | -0.53 | 8 | 1 | x
COc1ccc(CNC(=O)C2CCCN(S(=O)(=O)c3cc(C)ccc3OC)C2)cc1 (stereo not drawn) | -5 | 1 | 0.49 | 40* | 7 | 13
Cc1nc2c(C)cccc2cc1C(=O)N/N=C/c1cccnc1 | x | x | 1.1 | x | x | x
COc1ccc(NC(=O)CN2CCN(Cc3ccc4c(c3)OCO4)CC2)cc1OC | 10 | 7 | -0.09 | 1 | x | x
CSCc1nnc(NC(=O)c2ccc(S(=O)(=O)N(CC(C)C)CC(C)C)cc2)o1 | -5 | 3 | x | 23 | x | 99*
Cc1c(C(=O)NCc2ccc3c(c2)OCO3)oc2ccc(S(=O)(=O)N3CCC(C)CC3)cc12 | -9 | -25 | 0.54 | -5 | 1 | 13
CCNc1nc(N)c(C(=O)c2ccc(Cl)s2)s1 | 5 | -9 | -0.47 | 46* | 13 | 17
Cc1noc(C)c1CN1C(=O)NC(Cc2ccccc2)(Cc2ccccc2)C1=O | 13 | -4 | 0.78 | 3 | 4 | 10
O=C1COc2cccnc2N1 | -1 | -8 | -0.43 | 38* | 4 | -15
N#Cc1nc(COc2ccc(Br)cc2)oc1N1CCN(Cc2ccccc2)CC1 | 0 | -20 | 0.74 | 20 | x | 7
C=CCn1c(COc2ccc(Cl)cc2)nnc1SCc1ccc(C#N)cc1 | 47* | -5 | -0.51 | 41* | 5 | 50
COc1cc(NC(=O)c2cccs2)c(C(=O)OCC(=O)NCc2ccccc2)cc1OC | 1 | 3 | -0.03 | -1 | -6 | x
Clc1ccc(OCc2nnc(SCc3nnc(-c4ccccc4)o3)o2)c(Cl)c1 | 5 | -11 | -0.8 | 41* | 0 | 60
Cc1cc(-n2ccc(=O)[nH]c2=O)nc(-c2ccccc2)n1 | 1 | -2 | 0.25 | 31* | 9 | -5
Cc1cc(C)c2[nH]c(=O)c(C(c3nnnn3Cc3ccc4c(c3)OCO4)N3CCC(C)CC3)cc2c1 (stereo not drawn) | 0 | -12 | 0.89 | 33* | 6 | 40
C/C(=N\OC(=O)c1ccccc1F)c1nccs1 | 10 | 3 | 0.01 | 10 | x | x
N#Cc1nc(COc2cccc(Cl)c2)oc1NCc1ccco1 | 25 | 4 | x | 33* | 13 | 46
COc1cc2ccccc2cc1C(=O)Nc1ccccc1N1CCN(S(C)(=O)=O)CC1 | 19 | -10 | -0.45 | 38* | 2 | 15
SMILES | PostGolgi yeast | Ecoli WT expand | Pyk2 oligo antag | PostGolgi ctrl | Calb biofilm kill | tolC growth inh
CCCn1c(Sc2nc3c(c(=O)[nH]c(=O)n3C)n2CCC)nc2c1c(=O)[nH]c(=O)n2C | 5 | -4 | 0.44 | 0 | x | x
COCC(C)n1c(C)cc(C(=O)COC(=O)c2ccc3ncsc3c2)c1C (stereo not drawn) | 2 | 3 | 0.5 | 15 | 10 | 13
Cc1nc(SCC(=O)c2ccccc2)c(C#N)c(-c2ccco2)c1C(=O)NCc1ccco1 | -4 | -7 | -1.3 | 13 | -5 | 12
CN(C)S(=O)(=O)c1cc(S(=O)(=O)N(C)C)c(Cl)cc1N | 4 | -1 | -0.31 | -1 | 4 | -2
O=C(CSc1oc(-c2ccco2)nc1S(=O)(=O)c1ccccc1)NCC1CCCO1 (stereo not drawn) | x | x | -0.06 | x | x | 3
CC(=O)c1oc2ccccc2c1NC(=O)CN1CCCCC1 | x | x | -0.21 | x | 9 | x
Cc1cc(OCC(=O)Nn2cnnc2)ccc1Br | -2 | -5 | 0.38 | -9 | 8 | -1
CCc1c(C)nc(Nc2nc(C)c3ccc(OC)cc3n2)[nH]c1=O | 5 | -12 | -0.46 | 14 | -7 | x
O=C(Nc1ccc(S(=O)(=O)N2CCc3ccccc32)cc1)c1ccco1 | 6 | -1 | -2.3 | 44* | x | 27
Cc1ccc(C(=O)O/N=C2\CCCc3ccccc32)cc1 | -2 | 0 | 0.01 | 38* | x | x
O=C(CSc1nnc(CCCOc2ccc(Cl)cc2Cl)o1)Nc1ccc(C(=O)O)cc1 | x | x | 0.77 | x | x | x
O=C(Nc1ccc(Cl)cc1)N(Cc1cccnc1)Cc1ccco1 | -5 | 21 | -0.76 | 2 | x | 12
O=c1[nH]c(Nc2nc3ccccc3o2)nc2c1CCCC2 | -17 | -2 | -3.3* | 22 | 7 | -1
CCOC(=O)c1sc2ncnc(N3CCN(C(=O)OCC)CC3)c2c1C | 3 | 8 | 1.4 | 36* | 3 | 4
COc1ccc(CN(C(=O)CN2C(=O)COc3ccccc32)C2CCCC2)c(OC)c1 | -4 | -5 | -2.6 | 26 | -2 | 71*
CCOP(=O)(OCC)C(C#N)=C1SCN(c2ccccc2)CS1 | x | x | 0.1 | x | 5 | x
CC(C)(C)c1ccc(C2C3=C(CCCC3=O)NC3=C2C(=O)c2ccccc23)cc1 (stereo not drawn) | -18 | -4 | -0.02 | 32* | x | x
COc1ccc(-c2c3c(=O)n(C)c(=O)n(C)c3cn2-c2ccccc2)cc1 | 4 | -8 | 0.28 | 25 | 4 | 96*
O=C(Nc1scc(-c2cccs2)c1C(=O)O)c1cccs1 | 0 | -3 | 0.91 | -2 | x | 75*
CCOC(=O)CC1C(=O)NCCN1S(=O)(=O)c1ccccc1Cl (stereo not drawn) | -1 | 8 | 0.83 | 5 | x | x
CCOC(=O)CN1CC23C=CC(O2)C(C(=O)Nc2ccc(F)c(C)c2)C3C1=O (stereo not drawn) | 7 | -13 | -0.43 | 36* | 10 | -20
O=C(c1ccc(F)cc1)C1CCN(C(=O)NC2CCCCC2)CC1 | 1 | 2 | 0.55 | 0 | 3 | x
COC(=O)CSc1nnc(-c2ccco2)n1Cc1ccco1 | -2 | 4 | -0.04 | -3 | 3 | -8
OCC(O)CN1CCN(c2ccccc2)CC1 (stereo not drawn) | x | x | x | x | 13 | 10
Cc1nnc(SCCN2CCOCC2)c2nn(-c3ccccc3F)c(C)c12 | x | x | 2.3 | x | x | x
SMILES | PostGolgi yeast | Ecoli WT expand | Pyk2 oligo antag | PostGolgi ctrl | Calb biofilm kill | tolC growth inh
Cc1ccc(-c2nn3c(C)nnc3s2)cc1NCc1c(F)cccc1Cl | 33* | -5 | -3.5* | 23 | 4 | 17
CCc1cc2c3c(c(=O)oc2cc1O)CCCC3 | 7 | 2 | 1.3 | 27 | 1 | 61*
Cc1ccc2cc(CN(Cc3ccc4c(c3)OCO4)Cc3nnnn3Cc3ccco3)c(=O)[nH]c2c1 | 11 | -13 | 0.58 | 30* | 2 | 22
Oc1ccc(Cl)cc1CNc1ccc(Br)cn1 | 0 | 13 | -0.87 | 48* | 6 | 7
Cc1ccc2c(c1)cc(CN(Cc1ccco1)C(=O)COc1ccccc1)c1nnnn12 | 5 | -16 | -1.2 | 42* | 8 | 36
O=c1c2c(nc3n1CCCCC3)-c1ccccc1CC21CCCCC1 | x | x | -0.34 | x | 7 | x
